How the values were obtained:
Mus musculus [1] = assay: The compound was tested for mean survival time for 15 mice implanted Intraperitoneally with P-388/FU Leukemia cell line at 160 mg/kg; assay type: functional; conditions: route intraperitoneal
Summary of the method: (§1)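 P-388/0 or P-388/FU cells (1×10^6) implanted ip into male BDF1 mice on day 0. Dosing was ip, daily for 5 consecutive days beginning 24 h later, in saline or Emulphor 620 vehicle. Six mice per treated group. Animals followed to death and median survival time recorded in days. The control group had 15 mice.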

Mus musculus [2] = assay: The compound was tested for mean survival time for 15 mice implanted Intraperitoneally with P-388/0 Leukemia cell line at 160 mg/kg; assay type: functional; conditions: route intraperitoneal; summary of the method: as §1
Mus musculus [3] = assay: The compound was tested for change in weight for mice implanted intraperitoneally with P-388/0 Leukemia cell line at 360 mg/kg; assay type: functional; conditions: route intraperitoneal
Summary of the method: (§2)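 Male BDF1 mice inoculated ip on day 0 with 1 × 10^6 leukemia cells (six mice per group, average weight 22 g). Dosing ip once daily for 5 consecutive days starting 24 h after implantation. Fluoropyrimidine references in 0.9% saline; prodrugs formulated with Emulphor 620; vehicle controls 0.2 mL. Percent body weight change recorded per group.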

Mus musculus [4] = assay: The compound was tested for mean survival time for 15 mice implanted Intraperitoneally with P-388/FU Leukemia cell line at 360 mg/kg; assay type: functional; conditions: route intraperitoneal; summary of the method: as §1
Mus musculus [5] = assay: The compound was tested for increase in life span for mice implanted intraperitoneally with P-388/0 Leukemia cell line at 160 mg/kg; assay type: functional; conditions: P388, ip, route intraperitoneal
Summary of the method: (§3)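 Male BDF1 mice, six per group, implanted ip with 1×10^6 P-388/0 or P-388/FU cells on day 0. Dosed ip daily for 5 days from 24 h post-implant, in saline or Emulphor 620 vehicle. Mice observed until death. %ILS = (T/C − 1)×100, from median survival of treated mice (T) versus saline-treated controls (C).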

Mus musculus [6] = assay: The compound was tested for increase in life span for mice implanted intraperitoneally with P-388/0 Leukemia cell line at 360 mg/kg; assay type: functional; conditions: P388, ip, route intraperitoneal; summary of the method: as §3
Mus musculus [7] = assay: The compound was tested for increase in life span for mice implanted intraperitoneally with P-388/FU Leukemia cell line at 360 mg/kg; assay type: functional; conditions: P388, ip, route intraperitoneal; summary of the method: as §3
Mus musculus [8] = assay: The compound was tested for change in weight for mice implanted intraperitoneally with P-388/FU Leukemia cell line at 160 mg/kg; assay type: functional; conditions: route intraperitoneal; summary of the method: as §2
Mus musculus [9] = assay: The compound was tested for mean survival time for 15 mice implanted Intraperitoneally with P-388/0 Leukemia cell line at 240 mg/kg; assay type: functional; conditions: route intraperitoneal; summary of the method: as §1
Mus musculus [10] = assay: The compound was tested for mean survival time for 15 mice implanted Intraperitoneally with P-388/0 Leukemia cell line at 360 mg/kg; assay type: functional; conditions: route intraperitoneal; summary of the method: as §1
CHO [11] = assay: The minimun drug concentration that gives rise to colonies containing fewer than 50 cells after incubation at 37 degree C against chinese hamster ovary cells 20 fold resistant to fluoroudine; assay type: functional, cell-based; conditions: Cricetulus griseus
Summary of the method: (§4)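 About 200 cells per dish were grown as clones in drug at 0, 0.5, 1.5, 5, 10, 50 or 100 μM for 7 d at 37 °C in humidified CO2. Colonies were fixed with 10% formaldehyde and stained with 0.1% crystal violet. The value is the lowest tested concentration giving colonies of fewer than 50 cells.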

Mus musculus [12] = assay: The compound was tested for increase in life span for mice implanted intraperitoneally with P-388/FU Leukemia cell line at 160 mg/kg; assay type: functional; conditions: P388, ip, route intraperitoneal; summary of the method: as §3
Mus musculus [13] = assay: The compound was tested for change in weight for mice implanted intraperitoneally with P-388/0 Leukemia cell line at 240 mg/kg; assay type: functional; conditions: route intraperitoneal; summary of the method: as §2
Mus musculus [14] = assay: The compound was tested for change in weight for mice implanted intraperitoneally with P-388/0 Leukemia cell line at 160 mg/kg; assay type: functional; conditions: route intraperitoneal; summary of the method: as §2
Mus musculus [15] = assay: The compound was tested for change in weight for mice implanted intraperitoneally with P-388/FU Leukemia cell line at 240 mg/kg; assay type: functional; conditions: route intraperitoneal; summary of the method: as §2
Mus musculus [16] = assay: The compound was tested for increase in life span for mice implanted intraperitoneally with P-388/0 Leukemia cell line at 240 mg/kg; assay type: functional; conditions: P388, ip, route intraperitoneal; summary of the method: as §3
Mus musculus [17] = assay: The compound was tested for change in weight for mice implanted intraperitoneally with P-388/FU Leukemia cell line at 360 mg/kg; assay type: functional; conditions: route intraperitoneal; summary of the method: as §2
Mus musculus [18] = assay: The compound was tested for increase in life span for mice implanted intraperitoneally with P-388/FU Leukemia cell line at 240 mg/kg; assay type: functional; conditions: P388, ip, route intraperitoneal; summary of the method: as §3
Mus musculus [19] = assay: The compound was tested for mean survival time for 15 mice implanted Intraperitoneally with P-388/FU Leukemia cell line at 240 mg/kg; assay type: functional; conditions: route intraperitoneal; summary of the method: as §1
CHO [20] = assay: The minimun drug concentration that gives rise to colonies containing fewer than 50 cells after incubation at 37 degree C against chinese hamster ovary cells; assay type: functional, cell-based; conditions: Cricetulus griseus; summary of the method: as §4
Mus musculus [21] = assay: The compound was tested for change in weight for mice implanted intraperitoneally with P-388/0 Leukemia cell line at 335 mg/kg; assay type: functional; conditions: route intraperitoneal; summary of the method: as §2
[22] = The compound was tested for half life in aqueous media in 0.05 M NaOH, at pH 11.7; assay type: ADME; conditions: aqueous 0.05 M NaOH
Summary of the method: (§5)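 A 10^-3 M aqueous stock was diluted into each buffer to a final 10^-4 M and stirred at room temperature. Aliquots were taken at intervals (typically 2–100 h) and parent drug was quantified by reverse-phase C-18 HPLC with UV detection at 268 nm. Half-lives are the average of triplicate determinations.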

Mus musculus [23] = assay: The compound was tested for mean survival time for 15 mice implanted Intraperitoneally with P-388/0 Leukemia cell line at 223 mg/kg; assay type: functional; conditions: route intraperitoneal; summary of the method: as §1
Mus musculus [24] = assay: The compound was tested for change in weight for mice implanted intraperitoneally with P-388/0 Leukemia cell line at 149 mg/kg; assay type: functional; conditions: route intraperitoneal; summary of the method: as §2
Mus musculus [25] = assay: The compound was tested for increase in life span for mice implanted intraperitoneally with P-388/0 Leukemia cell line at 335 mg/kg; assay type: functional; conditions: P388, ip, route intraperitoneal; summary of the method: as §3
Mus musculus [26] = assay: The compound was tested for change in weight for mice implanted intraperitoneally with P-388/0 Leukemia cell line at 223 mg/kg; assay type: functional; conditions: route intraperitoneal; summary of the method: as §2
Mus musculus [27] = assay: The compound was tested for mean survival time for 15 mice implanted Intraperitoneally with P-388/FU Leukemia cell line at 223 mg/kg; assay type: functional; conditions: route intraperitoneal; summary of the method: as §1
[28] = The compound was tested for half life in aqueous media in 0.05 M Tris-HCl buffer, at pH 9.0; assay type: ADME; summary of the method: as §5
Mus musculus [29] = assay: The compound was tested for change in weight for mice implanted intraperitoneally with P-388/FU Leukemia cell line at 335 mg/kg; assay type: functional; conditions: route intraperitoneal; summary of the method: as §2
[30] = The compound was tested for half life in aqueous media in 0.05 M NaOH, at 12.6; assay type: ADME; conditions: aqueous 0.05 M NaOH, pH 12.6; summary of the method: as §5
Mus musculus [31] = assay: The compound was tested for change in weight for mice implanted intraperitoneally with P-388/FU Leukemia cell line at 149 mg/kg; assay type: functional; conditions: route intraperitoneal; summary of the method: as §2
Mus musculus [32] = assay: The compound was tested for increase in life span for mice implanted intraperitoneally with P-388/FU Leukemia cell line at 223 mg/kg; assay type: functional; conditions: P388, ip, route intraperitoneal; summary of the method: as §3
Mus musculus [33] = assay: The compound was tested for mean survival time for 15 mice implanted Intraperitoneally with P-388/FU Leukemia cell line at 149 mg/kg; assay type: functional; conditions: route intraperitoneal; summary of the method: as §1
[34] = The compound was tested for half life in aqueous media in 0.05 M potassium phosphate buffer, at pH 7.4; assay type: ADME; summary of the method: as §5
[35] = The compound was tested for half life in aqueous media in 0.20 M HCl/KCl solution, at pH 1.0; assay type: ADME; summary of the method: as §5
Mus musculus [36] = assay: The compound was tested for increase in life span for mice implanted intraperitoneally with P-388/0 Leukemia cell line at 149 mg/kg; assay type: functional; conditions: P388, ip, route intraperitoneal; summary of the method: as §3
Mus musculus [37] = assay: The compound was tested for increase in life span for mice implanted intraperitoneally with P-388/FU Leukemia cell line at 149 mg/kg; assay type: functional; conditions: P388, ip, route intraperitoneal; summary of the method: as §3
Mus musculus [38] = assay: The compound was tested for mean survival time for 15 mice implanted Intraperitoneally with P-388/0 Leukemia cell line at 149 mg/kg; assay type: functional; conditions: route intraperitoneal; summary of the method: as §1
Mus musculus [39] = assay: The compound was tested for mean survival time for 15 mice implanted Intraperitoneally with P-388/0 Leukemia cell line at 335 mg/kg; assay type: functional; conditions: route intraperitoneal; summary of the method: as §1
[40] = The compound was tested for half life in aqueous media in 0.05 M sodium acetate buffer, at pH 4.0; assay type: ADME; summary of the method: as §5
Mus musculus [41] = assay: The compound was tested for increase in life span for mice implanted intraperitoneally with P-388/FU Leukemia cell line at 335 mg/kg; assay type: functional; conditions: P388, ip, route intraperitoneal; summary of the method: as §3
Mus musculus [42] = assay: The compound was tested for change in weight for mice implanted intraperitoneally with P-388/FU Leukemia cell line at 223 mg/kg; assay type: functional; conditions: route intraperitoneal; summary of the method: as §2
Mus musculus [43] = assay: The compound was tested for mean survival time for 15 mice implanted Intraperitoneally with P-388/FU Leukemia cell line at 335 mg/kg; assay type: functional; conditions: route intraperitoneal; summary of the method: as §1
Mus musculus [44] = assay: The compound was tested for increase in life span for mice implanted intraperitoneally with P-388/0 Leukemia cell line at 223 mg/kg; assay type: functional; conditions: P388, ip, route intraperitoneal; summary of the method: as §3

SMILES: CC(=O)O[C@H]1C[C@H](n2cc(F)c(=O)[nH]c2=O)O[C@@H]1COP(=O)(OCOC(=O)C(C)(C)C)OCOC(=O)C(C)(C)C
- MST (Mus musculus [1]): 15 days
- MST (Mus musculus [2]): 15 days
- Weight change (Mus musculus [3]): -15%
- MST (Mus musculus [4]): 16 days
- ILS at 160 mg/kg (Mus musculus [5]): 36%
- ILS at 360 mg/kg (Mus musculus [6]): 82%
- ILS at 360 mg/kg (Mus musculus [7]): 45%
- Weight change (Mus musculus [8]): -9%
- MST (Mus musculus [9]): 16 days
- MST (Mus musculus [10]): 20 days
- IC50 (CHO [11]): 5 µM
- ILS at 160 mg/kg (Mus musculus [12]): 36%
- Weight change (Mus musculus [13]): -15%
- Weight change (Mus musculus [14]): -9%
- Weight change (Mus musculus [15]): -12%
- ILS at 240 mg/kg (Mus musculus [16]): 45%
- Weight change (Mus musculus [17]): -13%
- ILS at 240 mg/kg (Mus musculus [18]): 45%
- MST (Mus musculus [19]): 16 days
- IC50 (CHO [20]): 5 µM

SMILES: CC(C)(C)C(=O)OCOP(=O)(OCOC(=O)C(C)(C)C)OC[C@H]1O[C@@H](n2cc(F)c(=O)[nH]c2=O)C[C@@H]1O
- Weight change (Mus musculus [21]): -12%
- half-life [22]: 22.2 min
- MST (Mus musculus [23]): 16 days
- Weight change (Mus musculus [24]): 3%
- ILS at 335 mg/kg (Mus musculus [25]): 73%
- Weight change (Mus musculus [26]): -11%
- MST (Mus musculus [27]): 18 days
- half-life [28]: 1300 min
- Weight change (Mus musculus [29]): -13%
- half-life [30]: 1.8 min
- Weight change (Mus musculus [31]): -9%
- ILS at 223 mg/kg (Mus musculus [32]): 64%
- IC50 (CHO [11]): 5 µM
- MST (Mus musculus [33]): 17 days
- half-life [34]: 2410 min
- half-life [35]: 5.92 days
- ILS at 149 mg/kg (Mus musculus [36]): 36%
- ILS at 149 mg/kg (Mus musculus [37]): 55%
- MST (Mus musculus [38]): 15 days
- MST (Mus musculus [39]): 19 days
- half-life [40]: 7.17 days
- ILS at 335 mg/kg (Mus musculus [41]): 64%
- Weight change (Mus musculus [42]): -12%
- IC50 (CHO [20]): 5 µM
- MST (Mus musculus [43]): 18 days
- ILS at 223 mg/kg (Mus musculus [44]): 45%
